Converted amounts (≈) assume the structure as drawn.
How the values were obtained:
[1] = tested on: Morganella morganii; assay: In vitro antibacterial activity against Morganella morganii A 15153; format: functional
[2] = Compound was evaluated in vivo in blood samples from the orbital sinus for its concentration after an intramuscular administration of 40 mg/kg in mice; format: ADME, organism-based; parameters: dose 40 mg/kg, route intramuscular; conditions: mouse, im
Procedure, shortened: (§1)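 Mice were dosed at 40 mg/kg, either orally with a blunt needle and syringe or intramuscularly, with separate groups for each route. Blood was drawn from the orbital sinus at 5, 15, 30, 60, 120 and 180 min. Urine was pooled over 24 h. Drug levels were measured by agar disk diffusion microbioassay with Salmonella enteritidis A9531 as the assay organism.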

[3] = tested on: Haemophilus influenzae; assay: In vitro antibacterial activity against Haemophilus influenzae A 21515; format: functional
[4] = Compound was tested for the dose to protect 50% of mice from lethal infection against Streptococcus pneumoniae after peroral administration to OF1-strain of female Swiss mice.; format: functional; conditions: po, read-out: PD50
Procedure, shortened: (§2)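 Compounds dissolved in sterile water and given orally to female OF1 Swiss mice weighing 18-25 g, five mice per group.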

[5] = tested on: Bacteroides fragilis; assay: Compound was tested in vitro for its antibacterial activity (minimum inhibitory concentration) against Bacteroides fragilis A 22862.; format: functional; conditions: A22862
[6] = tested on: Klebsiella pneumoniae; assay: In vitro antibacterial activity against Klebsiella pneumoniae A 9664; format: functional
[7] = tested on: Mus musculus; assay: Compound was evaluated in vivo in blood samples from the orbital sinus for its concentration using Area under the time-concentration curve after 40 mg/kg intramuscular administration to mice; format: ADME, organism-based; parameters: dose 40 mg/kg, route intramuscular; conditions: im; procedure, shortened: as §1
[8] = tested on: Pseudomonas aeruginosa; assay: Compound was tested for the dose to protect 50% of mice from lethal infection against Pseudomonas aeruginosa A9843 after peroral administration to OF1-strain of female Swiss mice.; format: functional; conditions: po, read-out: PD50; procedure, shortened: as §2
[9] = tested on: Staphylococcus aureus; assay: In vitro antibacterial activity (minimum inhibitory concentration, MIC) against Staphylococcus aureus A 9537.; format: functional
[10] = tested on: Staphylococcus aureus; assay: Compound was tested for the dose to protect 50% of mice from lethal infection against Staphylococcus aureus A 9606 after peroral administration to OF1-strain of female Swiss mice.; format: functional; conditions: po, read-out: PD50; procedure, shortened: as §2
[11] = tested on: Pseudomonas aeruginosa; assay: Compound was tested in vitro for its antibacterial activity (minimum inhibitory concentration, MIC) against Pseudomonas aeruginosa A 9843; format: functional
[12] = tested on: Serratia marcescens; assay: In vitro antibacterial activity (minimum inhibitory concentration) against Serratia marcescens A 20019.; format: functional
[13] = tested on: Enterococcus faecalis; assay: In vitro antibacterial activity against Enterococcus faecalis A 9809; format: functional
[14] = tested on: Staphylococcus aureus; assay: In vitro antibacterial activity against Staphylococcus aureus A 24227; format: functional
[15] = tested on: Escherichia coli; assay: Compound was tested for the dose to protect 50% of mice from lethal infection against Escherichia coli A 15119 after peroral administration to OF1-strain of female Swiss mice.; format: functional; conditions: po, read-out: PD50; procedure, shortened: as §2
[16] = tested on: Escherichia coli; assay: In vitro antibacterial activity against Escherichia coli A 15119; format: functional
[17] = tested on: Streptococcus pneumoniae; assay: In vitro antibacterial activity against Streptococcus pneumoniae A 9585; format: functional
[18] = in vivo; conditions: mouse, blood, po, 40 mg/kg
[19] = organism: Mus musculus; conditions: in vivo, po, 40 mg/kg
[20] = tested on: Proteus mirabilis; assay: In vitro antibacterial activity (minimum inhibitory concentration, MIC) against Proteus mirabilis A 9900; format: functional
[21] = tested on: Enterobacter cloacae; assay: In vitro antibacterial activity against Enterobacter cloacae A 9656; format: functional
[22] = tested on: Mus musculus; assay: Compound was evaluated in vivo in urine sample collected over 24 hours for its concentration after 40 mg/kg intramuscular administration to mice; format: functional; procedure, shortened: as §1
[23] = in vivo; conditions: mouse, blood, po, 40 mg/kg; remark: listed apart in the source
[24] = Compound was evaluated in vivo in blood samples from the orbital sinus for its half life after 40 mg/kg of intramuscular administration in mice.; format: ADME, organism-based; parameters: dose 40 mg/kg, route intramuscular; conditions: mouse, im
[25] = tested on: Mus musculus; assay: Compound was evaluated in vivo in urine sample collected over 24 hours for its concentration after 40 mg/kg peroral administration to mice; format: functional; conditions: route oral; procedure, shortened: as §1
[26] = Compound was evaluated in vivo in blood samples from the orbital sinus for its concentration after a intramuscular administration 40 mg/kg in mice; format: ADME, organism-based; parameters: dose 40 mg/kg, route intramuscular; conditions: mouse, im; procedure, shortened: as §1
[27] = Compound was evaluated in vivo in blood samples from the orbital sinus for its concentration after a peroral administration of 40 mg/kg in mice; format: ADME, organism-based; parameters: dose 40 mg/kg, route oral; conditions: mouse, po; procedure, shortened: as §1
[28] = Compound was evaluated in vivo in blood samples from the orbital sinus for its concentration after an intramuscular administration of 40 mg/kg in mice.; format: ADME, organism-based; parameters: dose 40 mg/kg, route intramuscular; conditions: mouse, im; procedure, shortened: as §1
[29] = organism: Canis familiaris; conditions: dog, in vivo, po, 25 mg/kg
[30] = in vivo; conditions: dog, po, 25 mg/kg
[31] = tested on: Mus musculus; assay: Compound was evaluated in vivo in urine sample collected over 24 hours for its concentration after 40 mg/kg an intramuscular administration to mice; format: functional; procedure, shortened: as §1
[32] = in vivo; conditions: dog, po, 25 mg/kg; remark: listed apart in the source
[33] = tested on: Canis familiaris; assay: Compound was evaluated in vivo in urine sample collected over 24 hours for its concentration after 25 mg/kg peroral administration to dogs.; conditions: route oral

Molecule `CC(C)(CF)n1cc(C(=O)O)c(=O)c2cc(F)c(N3CC4C[C@@H]3CN4)nc21.Cl` has an MIC [1] of 0.25 µg/mL, a Cmax [2] of 8000 ng/mL and an MIC [3] of 0.13 µg/mL. The ED50 [4] was 57.4 mg/kg, the MIC [5] was 8 µg/mL and the MIC [6] was 0.25 µg/mL. The AUC [7] was 20000 ng·h/mL, the ED50 [8] was 4.9 mg/kg and the MIC [9] was 0.25 µg/mL. The ED50 [10] was 25 mg/kg, the MIC [11] was 0.5 µg/mL and the MIC [12] was 0.25 µg/mL. The MIC [13] was 2 µg/mL, the MIC [14] was 2 µg/mL and the ED50 [15] was 2.4 mg/kg. The MIC [16] was 0.06 µg/mL, the MIC [17] was 0.5 µg/mL and the S was 200 µg/mL. The Cmax [18] was 4000 ng/mL, the AUC [19] was 7000 ng·h/mL and the MIC [20] was 0.5 µg/mL. For the same molecule, the MIC [21] was 0.13 µg/mL.

`CN1CCN(c2c(F)cc3c(=O)c(C(=O)O)cn(CCF)c3c2F)CC1` [FLEROXACIN] gave a UR [22] of 64%, a half-life [23] of 0.967 h and an MIC [1] of 0.03 µg/mL (≈ 0.0812 µM). For the same molecule, the MIC [3] was 0.13 µg/mL (≈ 0.352 µM), the MIC [5] was 1 µg/mL (≈ 2.71 µM) and the half-life [24] was 1.02 h. For the same molecule, the UR [25] was 51%, the MIC [6] was 0.13 µg/mL (≈ 0.352 µM) and the AUC [7] was 32000 ng·h/mL. For the same molecule, the Cmax [26] was 20000 ng/mL, the MIC [9] was 0.06 µg/mL (≈ 0.162 µM) and the MIC [11] was 2 µg/mL (≈ 5.42 µM). The MIC [12] was 0.13 µg/mL (≈ 0.352 µM), the MIC [13] was 8 µg/mL (≈ 21.7 µM) and the MIC [14] was 0.25 µg/mL (≈ 0.677 µM). For the same molecule, the MIC [16] was 0.03 µg/mL (≈ 0.0812 µM), the MIC [17] was 2 µg/mL (≈ 5.42 µM) and the Cmax [18] was 12000 ng/mL. It also gave an AUC [19] of 23000 ng·h/mL, an MIC [20] of 0.06 µg/mL (≈ 0.162 µM) and an MIC [21] of 0.13 µg/mL (≈ 0.352 µM).

`CC(C)(C)n1cc(C(=O)O)c(=O)c2cc(F)c(N3CC[C@H](N)C3)cc21.CS(=O)(=O)O` gave a half-life [23] of 1.1 h, an MIC [1] of 0.13 µg/mL and a Cmax [27] of 3000 ng/mL. The MIC [3] was 0.008 µg/mL, the Cmax [28] was 6000 ng/mL and the AUC [29] was 30000 ng·h/mL. The ED50 [4] was > 25 mg/kg, the MIC [5] was 8 µg/mL and the half-life [24] was 0.9 h. For the same molecule, the UR [25] was 14%, the MIC [6] was 0.5 µg/mL and the AUC [7] was 15000 ng·h/mL. For the same molecule, the Cmax [30] was 2800 ng/mL, the UR [31] was 24% and the ED50 [8] was 10.2 mg/kg. It also gave an MIC [9] of 0.008 µg/mL, an ED50 [10] of 14.4 mg/kg and an MIC [11] of 0.25 µg/mL. For the same molecule, the MIC [12] was 0.13 µg/mL, the MIC [13] was 0.13 µg/mL and the MIC [14] was 0.03 µg/mL. For the same molecule, the ED50 [15] was 9.5 mg/kg, the MIC [16] was 0.016 µg/mL and the half-life [32] was 4 h. The MIC [17] was 0.06 µg/mL, the UR [33] was 7.7% and the S was 250 µg/mL. The AUC [19] was 5000 ng·h/mL, the MIC [20] was 0.06 µg/mL and the MIC [21] was 0.06 µg/mL.

`CC(C)(CF)n1cc(C(=O)O)c(=O)c2cc(F)c(N3CCNCC3)nc21.Cl` gave an MIC [1] of 0.13 µg/mL, an MIC [3] of 0.13 µg/mL and an MIC [5] of 16 µg/mL. It also gave an MIC [6] of 0.25 µg/mL, an MIC [9] of 0.25 µg/mL and an MIC [11] of 1 µg/mL. For the same molecule, the MIC [12] was 0.25 µg/mL, the MIC [13] was 2 µg/mL and the MIC [14] was 0.5 µg/mL. The MIC [16] was 0.13 µg/mL, the MIC [17] was 0.5 µg/mL and the S was 1600 µg/mL. For the same molecule, the MIC [20] was 0.25 µg/mL and the MIC [21] was 0.25 µg/mL.
